≈ marks a conversion by molar mass, not a printed value. Calls of active or inactive are those of the source. The rule behind the calls is not given here.
Experiments:
Gamma-secretase = assay: Inhibition of gamma secretase (unknown origin)-mediated notch processing by cell based assay; design: species or system Homo sapiens
[1] = target: T1, Gamma-secretase (Homo sapiens) (UniProt Q96BI3+Q9NZ42+Q8WW43+P49768+Q92542+P49810); assay: Inhibition of human gamma secretase mediated amyloid beta (1 to 40) production expressed in CHO cells at 50 uM using APP based Flag-C-100 as substrate after 4 hrs by ELISA; format: cell-based
Procedure, shortened: (§1)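 Enzyme: γ-secretase complex purified from CHO cells stably overexpressing all four human components. Substrate: recombinant APP-based C-100 FLAG. Reaction in 0.2% CHAPSO/HEPES, pH 7.5, at 37°C for 4 h, with compounds in DMSO (1% DMSO final). Stopped with 0.5% SDS. Aβ40 measured by commercial ELISA.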

[2] = target: T1, Gamma-secretase (Homo sapiens); assay: Inhibition of human gamma secretase mediated amyloid beta (1 to 40) production expressed in CHO cells at 100 uM using APP based Flag-C-100 as substrate after 4 hrs by ELISA; format: cell-based; procedure, shortened: as §1
[3] = target: T1, Gamma-secretase (Homo sapiens); assay: Inhibition of human gamma secretase mediated notch 1 processing by Western blot analysis; format: protein-complex assay
[4] = Solubility of compound in PBS buffer at pH 7.4; format: physicochemical
[5] = Lipophilicity, log D of the compound; format: physicochemical; conditions: octanol/water
[6] = Plasma protein binding in human; format: ADME, cell-free; conditions: read-out: PPB (converted)
[7] = Permeability of the compound across apical to basolateral side; format: ADME; conditions: not told; read-out: permeability
[8] = Metabolic stability in human liver microsomes assessed as parent compound remaining after 60 mins; format: ADME; conditions: read-out: Stability
[9] = Metabolic stability in rat liver microsomes assessed as parent compound remaining after 60 mins; format: ADME; conditions: read-out: Stability
[10] = target: T1, Gamma-secretase (Homo sapiens); assay: Inhibition of human gamma secretase mediated amyloid beta 42 production expressed in CHO cells at 100 uM using APP based Flag-C-100 as substrate after 4 hrs by ELISA; format: cell-based
[11] = target: T1, Gamma-secretase (Homo sapiens); assay: Inhibition of gamma secretase (unknown origin)-mediated amyloid beta (1 to 42) production at 30 uM by cell based assay
[12] = target: T1, Gamma-secretase (Homo sapiens); assay: Inhibition of gamma secretase (unknown origin)-mediated amyloid beta (1 to 40) production at 100 uM by cell based assay
[13] = target: T1, Gamma-secretase (Homo sapiens); assay: Inhibition of gamma secretase (unknown origin)-mediated amyloid beta (1 to 42) production at 100 uM by cell based assay

SMILES | inhibition [2] | inhibition [3] | other results
CCC(CC)N(Cc1ccc(C(=O)O)cc1)S(=O)(=O)c1ccc(Cl)cc1 | – | – | IC50 (Gamma-secretase): 10 µM
CCC(CC)(CN(Cc1ccccc1)C(C)C)C(=O)c1ccc2ccccc2c1 | – | – | inhibition [1]: 40%
CC(C)N(CCC(O)c1ccc2ccccc2c1)Cc1ccccc1 (racemic) | 81% | inactive | solubility [4]: 98 µM (≈ 32.7 µg/mL); logD [5]: 3.4; fraction unbound [6]: 0.1; Papp A→B [7]: 18.4 ×10⁻⁶ cm/s; remaining at 1 h [8]: 1%; remaining at 1 h [9]: 0%; inhibition [10]: 67%; IC50 (Gamma-secretase): > 100 µM; inhibition [11]: 45%
CCC(CC)(CN(Cc1ccccc1)C(C)C)C(O)c1ccc2ccccc2c1 (racemic) | 82% | inactive | inhibition [12]: 80%; inhibition [13]: 100%; IC50 (Gamma-secretase): > 75 µM
CC(C)(C)N(CCC(O)c1ccc2ccccc2c1)Cc1ccccc1 (racemic) | 0% | – | –
CC(C)CN(CCC(O)c1ccc2ccccc2c1)Cc1ccccc1 (racemic) | 0% | – | –
CC(C)N(CCC(O)c1cc(C(F)(F)F)cc(C(F)(F)F)c1)Cc1ccccc1 (racemic) | 15% | Active | inhibition [11]: 81%
CC(C)N(CCC(O)c1cc(F)cc(Cl)c1)Cc1ccccc1 (racemic) | 30% | Active | –
CC(C)N(CCC(O)c1cc2ccccc2o1)Cc1ccccc1 (racemic) | 0% | – | –
CC(C)N(CCC(O)c1ccc(C(C)(C)C)cc1)Cc1ccccc1 (racemic) | 72% | Active | inhibition [11]: 14%
CC(C)N(CCC(O)c1ccc(OC2CCCCO2)cc1)Cc1ccccc1 (racemic) | 0% | – | –
CC(C)N(CCC(O)c1ccc(OCc2ccccc2)cc1)Cc1ccccc1 (racemic) | 31% | inactive | –
CC(C)N(CCC(O)c1ccc(Oc2ccccc2)cc1)Cc1ccccc1 (racemic) | 24% | inactive | –
CC(C)N(CCC(O)c1ccc2c(c1)OCO2)Cc1ccccc1 (racemic) | 0% | – | –
CC(C)N(CCC(O)c1ccc2ccccc2c1)Cc1cc(F)cc(F)c1 (racemic) | 54% | Active | –
CC(C)N(CCC(O)c1ccc2ccccc2c1)Cc1ccc(C#N)cc1 (racemic) | 19% | – | –
CC(C)N(CCC(O)c1ccc2ccccc2c1)Cc1ccc(Cl)c(Cl)c1 (racemic) | 60% | inactive | –
CC(C)N(CCC(O)c1ccc2ccccc2c1)Cc1ccc(F)c(Cl)c1 (racemic) | 38% | – | –
CC(C)N(CCC(O)c1ccc2ccccc2c1)Cc1ccc(F)c(F)c1 (racemic) | 64% | inactive | inhibition [13]: 23%
CC(C)N(CCC(O)c1ccc2ccccc2c1)Cc1cccc(C#N)c1 (racemic) | 7% | – | –
CC(C)N(CCC(O)c1ccc2ccccc2c1)c1ccccc1 (racemic) | 68% | Active | –

SMILES | inhibition [2] | inhibition [3] | other results
CC(C)N(CCC(O)c1cccc(Oc2ccccc2)c1)Cc1ccccc1 (racemic) | 30% | inactive | –
CC(C)N(CCC(O)c1cccc2ccccc12)Cc1ccccc1 (racemic) | 46% | inactive | –
CC(C)N(CCC(O)c1ccccc1)Cc1ccccc1 (racemic) | 10% | Active | –
CC(C)N(CCCC(O)c1ccc2ccccc2c1)Cc1ccccc1 (racemic) | 18% | Active | –
CC(C)N(Cc1ccccc1)CC(C)(C)C(O)c1ccc2ccccc2c1 (racemic) | 72% | inactive | –
CC(C)N(Cc1ccccc1)CC(O)c1ccc2ccccc2c1 (racemic) | 0% | Active | –
CCC(CC)(CN(Cc1ccc(Cl)c(Cl)c1)C(C)C)C(O)c1ccc2ccccc2c1 (racemic) | 59% | inactive | –
CCC(CC)(CN(Cc1ccc(F)c(F)c1)C(C)C)C(O)c1ccc2ccccc2c1 (racemic) | 69% | inactive | –
CCN(CCC(O)c1ccc2ccccc2c1)Cc1ccccc1 (racemic) | 15% | – | –
CN(CCC(O)c1ccc2ccccc2c1)Cc1ccccc1 (racemic) | 15% | inactive | –
COC(CCN(Cc1ccccc1)C(C)C)c1ccc2ccccc2c1 (racemic) | 51% | inactive | –
COc1cc(CN(CCC(O)c2ccc3ccccc3c2)C(C)C)cc(OC)c1 (racemic) | 17% | inactive | –
COc1ccc(CN(CCC(O)c2ccc3ccccc3c2)C(C)C)cc1 (racemic) | 55% | inactive | –
COc1ccc(N2CCN(CCC(O)c3ccc4ccccc4c3)CC2)cc1 (racemic) | 0% | – | –
Cc1ccc(C(O)CCN(Cc2ccccc2)C(C)C)cc1F (racemic) | 29% | Active | –
OC(CCN(Cc1ccccc1)C1CC1)c1ccc2ccccc2c1 (racemic) | 36% | – | –
OC(CCN(Cc1ccccc1)Cc1ccccc1)c1ccc2ccccc2c1 (racemic) | 32% | – | –
OC(CCN1CCN(Cc2ccccc2)CC1)c1ccc2ccccc2c1 (racemic) | 15% | inactive | –
OC(CCN1CCN(c2ccc(F)cc2)CC1)c1ccc2ccccc2c1 (racemic) | 61% | inactive | –
OC(CCN1CCN(c2cccc(C(F)(F)F)c2)CC1)c1ccc2ccccc2c1 (racemic) | 38% | inactive | inhibition [10]: 14%
OC(CCN1CCN(c2ccccc2)CC1)c1ccc2ccccc2c1 (racemic) | 0% | inactive | –

From ChEMBL document CHEMBL3797091, “Part 2. Notch-sparing γ-secretase inhibitors: The study of novel γ-amino naphthyl alcohols” (Bioorg Med Chem Lett, 2016)
